Experimental data as given in ChEMBL document CHEMBL1212837, “Benzo[b]thiophene-6-carboxamide 1,1-dioxides: inhibitors of human cancer cell growth at nanomolar concentrations” (2010).
Activity calls are given as the source filed them. The calls are words filed in the database; no cut-off is given here.

Legend:
[1] = tested on: K562; assay: Cytotoxicity against human K562 cells after 72 hrs by MTT assay; format: functional; conditions: K562, 72 h
Procedure, shortened: (§1)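 Cells were grown in medium with 10% fetal calf serum, 2 mM L-glutamine, penicillin/streptomycin and 10 mM HEPES (pH 7.4). Compounds were made up as a 0.1 M DMSO stock and serially diluted in medium to five doses between 0.01 and 100. Exposure was 72 h at 37 °C in humidified 5% CO₂. Read-out was MTT colorimetric, giving GI50 as the concentration reducing growth by 50%.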

[2] = Cytotoxicity against human HTB-54 cells after 72 hrs by MTT assay; format: functional; conditions: HTB-54, 72 h; procedure, shortened: as §1
[3] = Cytotoxicity against human MEL-AC cells after 72 hrs by MTT assay; format: functional; procedure, shortened: as §1
[4] = tested on: HT-29; assay: Cytotoxicity against human HT-29 cells after 72 hrs by MTT assay; format: functional; conditions: HT-29, 72 h; procedure, shortened: as §1
[5] = tested on: CCRF-CEM; assay: Cytotoxicity against human CCRF-CEM cells after 72 hrs by MTT assay; format: functional; procedure, shortened: as §1
[6] = tested on: HeLa; assay: Cytotoxicity against human HeLa cells after 72 hrs by MTT assay; format: functional; procedure, shortened: as §1
[7] = tested on: CCRF-CEM; assay: Cell cycle arrest in human CCRF-CEM cells assessed as accumulation at S phase after 24 hrs using propidium iodide staining by flow cytometry; format: functional, cell-based
Procedure, shortened: (§2)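 CCRF-CEM cells were seeded at 10⁶ cells/ml in complete medium and exposed to 2.5 µM for 24 h. Cells were pelleted (700 g, 6 min, 4 °C), washed in PBS and fixed in 70% ethanol at 4 °C for 20 min. They were then stained with PI (50 µg/ml) plus RNase at 37 °C for 30 min. DNA content was read by flow cytometry on 10,000 events to give phase percentages. Six independent experiments, duplicate wells, mean SD.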

[8] = tested on: CCRF-CEM; assay: Cell cycle arrest in human CCRF-CEM cells assessed as accumulation at S phase at 2.5 uM using propidium iodide staining by flow cytometry; format: functional, cell-based; conditions: TDE = time-dependent effect; procedure, shortened: as §2
[9] = tested on: CCRF-CEM; assay: Induction of apoptosis in human CCRF-CEM cells at 6 uM after 12 hrs using V-FITC and propidium iodide staining by flow cytometry; format: functional
Procedure, shortened: (§3)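 CCRF-CEM cells were incubated with compound for 12 to 48 h. Cells (5×10⁵) were pelleted, washed in PBS and stained with annexin V-FITC plus propidium iodide for 15 min at 4 °C in the dark. Phosphatidylserine-exposing (apoptotic) cells were counted by flow cytometry. Five independent experiments, duplicate wells, mean SD.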

[10] = tested on: CCRF-CEM; assay: Induction of apoptosis in human CCRF-CEM cells at 6 uM after 48 hrs using V-FITC and propidium iodide staining by flow cytometry; format: functional; procedure, shortened: as §3
[11] = tested on: CCRF-CEM; assay: Cell cycle arrest in human CCRF-CEM cells assessed as accumulation at sub-G1 phase at 2.5 uM after 24 hrs using propidium iodide staining by flow cytometry; format: functional, cell-based; procedure, shortened: as §2
[12] = tested on: CCRF-CEM; assay: Cell cycle arrest in human CCRF-CEM cells assessed as accumulation at S phase at 2.5 uM after 24 hrs using propidium iodide staining by flow cytometry; format: functional, cell-based; procedure, shortened: as §2
[13] = tested on: CCRF-CEM; assay: Cell cycle arrest in human CCRF-CEM cells assessed as reduction of cell accumulation at G0/G1 phase at 2.5 uM after 24 hrs using propidium iodide staining by flow cytometry; format: functional, cell-based; procedure, shortened: as §2
[14] = tested on: CCRF-CEM; assay: Induction of increase in ROS level in human CCRF-CEM cells at 2.5 uM after 24 hrs using CM-H2DCFDA fluorescent probe by flow cytometry; format: functional, cell-based
Procedure, shortened: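 CCRF-CEM cells at 1×10⁶ cells/ml were cultured with or without 2.5 µM for 24 h. Cells (2×10⁶) were then loaded with 1 µM CM-H₂DCFDA for 60 min at 37 °C and fluorescence was read by flow cytometry. Results are expressed as fold over untreated cells, with 4-HPR as the positive control. Two independent experiments, triplicate wells, mean SD.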

[15] = tested on: CCRF-CEM; assay: Induction of apoptosis in human CCRF-CEM cells at 2.5 uM after 24 hrs using V-FITC and propidium iodide staining by flow cytometry in presence of N-acetyl-cysteine

SMILES: COc1ccc(CCNC(=O)c2ccc3c(c2)S(=O)(=O)C=C3)cc1
- GI50 [1]: 2660 nM
- GI50 [2]: 640 nM
- GI50 [3]: 1320 nM
- GI50 [4]: 2080 nM
- GI50 [5]: 730 nM
- GI50 [6]: 40 nM
- Activity [7]: Dose-dependent effect
- Activity [8]: tde

SMILES: COc1ccc(CCNS(=O)(=O)c2ccc3c(c2)S(=O)(=O)C=C3)cc1
- GI50 [1]: 6 nM
- GI50 [2]: 620 nM
- GI50 [3]: 1930 nM
- GI50 [4]: 220 nM
- GI50 [5]: 5 nM
- GI50 [6]: 120 nM
- Activity [7]: Dose-dependent effect
- Activity [8]: tde

SMILES: NS(=O)(=O)c1ccc2c(c1)S(=O)(=O)C=C2
- GI50 [1]: 29400 nM
- GI50 [2]: 5890 nM
- GI50 [3]: 7140 nM
- GI50 [4]: 8550 nM
- GI50 [5]: 2860 nM
- GI50 [6]: 2210 nM
- Activity [7]: Dose-dependent effect
- Activity [8]: tde

SMILES: CN(Cc1ccccc1)S(=O)(=O)c1ccc2c(c1)S(=O)(=O)C=C2
- GI50 [1]: 38100 nM
- GI50 [2]: 400 nM
- GI50 [3]: 2300 nM
- GI50 [4]: 35000 nM
- GI50 [5]: 630 nM
- GI50 [6]: 10 nM
- Activity [7]: Dose-dependent effect
- Activity [8]: tde

SMILES: O=S1(=O)C=Cc2ccc(S(=O)(=O)NCc3ccccc3)cc21
- GI50 [1]: 720 nM
- GI50 [2]: 700 nM
- GI50 [3]: 400 nM
- GI50 [4]: 840 nM
- GI50 [5]: 330 nM
- GI50 [6]: 10 nM
- Activity [7]: Dose-dependent effect
- Activity [8]: tde

SMILES: O=S1(=O)C=Cc2ccc(O)cc21
- GI50 [1]: 51100 nM
- GI50 [2]: 7530 nM
- GI50 [3]: 24000 nM
- GI50 [4]: 2040 nM
- GI50 [5]: 19200 nM
- Activity [7]: Dose-dependent effect
- Activity [8]: tde

SMILES: COc1ccc(NC(=O)c2ccc3c(c2)S(=O)(=O)C=C3)cc1
- GI50 [1]: 47 nM
- GI50 [2]: 2 nM
- GI50 [3]: 760 nM
- GI50 [4]: 350 nM
- GI50 [5]: 4 nM
- GI50 [6]: 3 nM
- Activity [9]: 30.4%
- Activity [10]: 83%
- Activity [11]: Active
- Activity [12]: Active
- Activity [13]: Active
- Activity [7]: Dose-dependent effect
- Activity [8]: tde
- Activity [14]: Active
- Activity [15]: Active

SMILES: CCCCNC(=O)c1ccc2c(c1)S(=O)(=O)C=C2
- GI50 [1]: 2730 nM
- GI50 [2]: 90 nM
- GI50 [3]: 1420 nM
- GI50 [4]: 2320 nM
- GI50 [5]: 280 nM
- GI50 [6]: 80 nM
- Activity [7]: Dose-dependent effect
- Activity [8]: tde

SMILES: NC(=O)c1ccc2c(c1)S(=O)(=O)C=C2
- GI50 [1]: 7850 nM
- GI50 [2]: 220 nM
- GI50 [3]: 3520 nM
- GI50 [4]: 5190 nM
- GI50 [5]: 3550 nM
- GI50 [6]: 650 nM
- Activity [7]: Dose-dependent effect
- Activity [8]: tde
